Our source for the activation values is PubChem BioAssay AID651787 (The Scripps Research Institute Molecular Screening Center, 2012).

Among all 2,400 compounds or so, about 1,200 (50%) were called active. So high a share suggests a set chosen from earlier hits. Not all results are given here. A number with no mark means an inactive call.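 Rule for the calls: active = activation above the run cutoff, the mean activation over all tested wells plus 3 SD (cut at about 12% in these data); inactive = the rest.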

The test in a line: nonselective calcium mobilization agonists, CHO-Ga16 cells, counter-screen for hTAAR1 agonist project, cell-based, fluorescence, CHO-Ga16 parental line (AID 651787). As to conditions: Fluo-8 calcium fluorescence, at 3 µM, active compounds read high, normalized to maximal ATP response, DMSO zero. An outline of the steps: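 Assay system: Gα16-overexpressing parental CHO cells; read-out basis: percent activation from max/basal fluorescence ratio; schedule: 17-24 h seeding, dye 75 min 37 °C, 30 min RT; control set: DMSO (0%) and EC100 ATP (100%); signal: kinetic Fluo-8 calcium fluorescence, ex 470-495/em 515-575 nm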
(A change in cytosolic calcium serves as a functional read-out for many receptors and channels.)
On to `O=Cc1c(NCCc2cccc(F)c2)c2ccccc2[nH]c1=O`, for which the activation is 2.77%.

With `N#Cc1ccc(OCCCN2CCC(C(O)(c3ccccc3)c3ccccc3)CC2)c(F)c1`, the activation was 21.1% (active).

With `O=C1C=C(c2ccc(Cl)cc2)C(=O)N1Nc1ccccc1`, the activation is 46% (active).

`CCCCCCCCCCOC(=O)Cn1c(COc2ccc(C)cc2)[n+](C)c2ccccc21`: the activation is 76.5% (active).

`CN(C)CCCN(C(=O)c1ccc(S(=O)(=O)N2CCCc3ccccc32)cc1)c1nc2ccc(F)cc2s1`: the activation was 37.7% (active).

For `CCCCc1c(-c2ccc(Cl)cc2)ncn1CCc1ccccc1OC`, the activation is 16.1% (active).

For the compound `O=C(c1noc2c1CCCC2)N1CCc2ccccc2C1`, the activation was 3.31%.

Take `CSc1nc(N)c(C#N)c(-c2ccccc2Cl)c1C#N`: the activation was 54.2% (active).

As to `S=C(Nc1ccc(Br)cc1)NC1CCN(Cc2ccccc2)CC1`, the activation is 22.9% (active).

For the compound `O=C(NCCc1ccccc1)C(=O)NCC1OCCN1S(=O)(=O)c1cccs1` (stereo not drawn), the activation was 1.98%.

Take `COc1cc(OC)c(-n2cc(-c3ccc(Cl)cc3)[nH]c2=O)cc1Cl`: the activation was 74.4% (active).

Regarding `Cc1cc(C)c2cc(C#N)c(N3CCNCC3)nc2c1`, the activation was -0.65%.

Regarding `COc1ccc(NC(=O)C(=O)NCC(c2ccco2)N2CCc3ccccc3C2)cc1` (stereo not drawn), the activation was 0.06%.

With `Cc1ccc(S(=O)(=O)N(CC(=O)N2CCc3ccccc3C2)c2cccc(Cl)c2)cc1`, the activation is -0.38%.

Take `Cc1cc2nc3c(=O)[nH]c(=O)nc-3n(C[C@H](O)[C@H](O)[C@H](O)CO)c2cc1C`: the activation is 138% (active).

With `COc1ccc(OC)c(C(c2nnnn2C(C)(C)C)N2CCc3ccccc3C2)c1` (stereo not drawn), the activation is -0.7%.

With `COc1cccc(-c2cnc(OC(C)(C)C)nc2OC(C)(C)C)c1`, the activation is 14.5% (active).

For `O=C(Cc1ccc(Cl)cc1)NC(=S)Nc1ccccc1O`, the activation was 103% (active).

Consider `C[C@H](NC(=O)c1ccccc1)C(=O)OCC(=O)c1c[nH]c2ccccc12`, for which the activation is 0%.

Turning to `c1ccc(Nc2nc(N3CCOCC3)c3ccccc3n2)cc1`, the activation is 14.2% (active).

`CCc1c(-c2ccccc2OC)ncn1CCc1ccccc1OC`: the activation is 5.18%.

Consider `OC(CNCCc1ccc(Cl)cc1Cl)COc1ccccc1` (stereo not drawn), for which the activation is 17.8% (active).

`CCCCCC(=O)NC(=S)NNC(=O)c1ccc([N+](=O)[O-])cc1`: the activation is 91.4% (active).
